Data from ChEMBL document CHEMBL1926598, “Synthesis, anti-inflammatory activity and ulcerogenic liability of novel nitric oxide donating/chalcone hybrids” (Bioorg Med Chem, 2012).

Legend:
Rattus norvegicus [1] = test: Antiinflammatory activity in albino rat assessed as inhibition of carrageenan-induced paw edema at 100 mg/kg, po administered 30 mins prior to challenge measured after 1 hr relative to untreated control; format: functional
Method in brief: (§1)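 Adult male albino rats (120–140 g), groups of four, fasted 24 h with water allowed. Test compound suspended in 0.5% w/v CMC in water, given orally at 100 mg/kg; controls received CMC alone. After 30 min, 0.1 mL of 1% carrageenan in saline injected subplantar into right hind paw, saline into left. Paw thickness measured by caliper; % inhibition = [(VR−VL)control − (VR−VL)treated]/(VR−VL)control ×100; one-way ANOVA versus control.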

Rattus norvegicus [2] = test: Antiinflammatory activity in albino rat assessed as inhibition of carrageenan-induced paw edema at 100 mg/kg, po administered 30 mins prior to challenge measured after 2 hrs relative to untreated control; format: functional; method in brief: as §1
Rattus norvegicus [3] = test: Antiinflammatory activity in albino rat assessed as inhibition of carrageenan-induced paw edema at 100 mg/kg, po administered 30 mins prior to challenge measured after 3 hrs relative to untreated control; format: functional; method in brief: as §1
Rattus norvegicus [4] = test: Antiinflammatory activity in albino rat assessed as inhibition of carrageenan-induced paw edema at 100 mg/kg, po administered 30 mins prior to challenge measured after 4 hrs relative to untreated control; format: functional; method in brief: as §1
Rattus norvegicus [5] = test: Antiinflammatory activity in albino rat assessed as inhibition of carrageenan-induced paw edema at 100 mg/kg, po administered 30 mins prior to challenge measured after 5 hrs relative to untreated control; format: functional; method in brief: as §1
Rattus norvegicus [6] = test: Gastric toxicity in albino rat assessed as ulcer index at 100 mg/kg, po after 5 hrs; format: organism-based; parameters: dose 100 mg/kg, route oral; settings: in vivo
Method in brief: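 Rats dosed orally at 100 mg/kg in 0.5% CMC (n = 4). Stomach lesions counted and graded by area: level I <1 mm², II 1–3 mm², III >3 mm². Ulcer index = 1×(level I count) + 2×(level II) + 3×(level III). Mean ± SEM; one-way ANOVA versus control.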

Rattus norvegicus [7] = test: Gastric toxicity in albino rat assessed as capillary inflammatory cells appearance at 100 mg/kg, po after 5 hrs by hematoxylin and eosin staining; format: organism-based; parameters: dose 100 mg/kg, route oral; settings: in vivo
Method in brief: (§2)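 Stomach sections from control and treated rats were dewaxed and hydrated through graded alcohols. They were stained with haematoxylin 5–7 min, differentiated 5–10 s in 1% HCl in 70% alcohol, then stained with 1% eosin for 10 min. Mucosa of the fundic stomach was examined by light microscopy.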

Rattus norvegicus [8] = test: Gastric toxicity in albino rat assessed as edema at 100 mg/kg, po after 5 hrs by hematoxylin and eosin staining; format: organism-based; parameters: dose 100 mg/kg, route oral; settings: in vivo; method in brief: as §2
Rattus norvegicus [9] = test: Gastric toxicity in albino rat assessed as capillary dilation in lamina propia below fundic gland at 100 mg/kg, po after 5 hrs by hematoxylin and eosin staining; format: organism-based; parameters: dose 100 mg/kg, route oral; settings: in vivo; method in brief: as §2
Rattus norvegicus [10] = test: Gastric toxicity in albino rat assessed as loss of mucosal membrane at the area of ulceration at 100 mg/kg, po after 5 hrs by hematoxylin and eosin staining; format: organism-based; parameters: dose 100 mg/kg, route oral; settings: in vivo; method in brief: as §2
Rattus norvegicus [11] = test: Gastric toxicity in albino rat assessed as change in gastric mucosa structure at 100 mg/kg, po after 5 hrs by hematoxylin and eosin staining; format: organism-based; parameters: dose 100 mg/kg, route oral; settings: in vivo; method in brief: as §2
Rattus norvegicus [12] = test: Gastric toxicity in albino rat assessed as loss of glandular structure morphology at 100 mg/kg, po after 5 hrs by hematoxylin and eosin staining; format: organism-based; parameters: dose 100 mg/kg, route oral; settings: in vivo; method in brief: as §2

SMILES | inhibition in vivo at 100 mg/kg (Rattus norvegicus [1]) [%] | inhibition in vivo at 100 mg/kg (Rattus norvegicus [2]) [%] | inhibition in vivo at 100 mg/kg (Rattus norvegicus [3]) [%] | inhibition in vivo at 100 mg/kg (Rattus norvegicus [4]) [%] | inhibition in vivo at 100 mg/kg (Rattus norvegicus [5]) [%] | UI (Rattus norvegicus [6]) | Activity (Rattus norvegicus [7]) | Activity (Rattus norvegicus [8]) | Activity (Rattus norvegicus [9]) | Activity (Rattus norvegicus [10]) | Activity (Rattus norvegicus [11]) | Activity (Rattus norvegicus [12])
CC(=O)c1ccc(OCC(=O)Nc2ccc(C(=O)/C=C/c3ccc4c(c3)OCO4)cc2)cc1 | 37 | 43 | 57 | 53 | 50 | 11.2 | Toxic | Toxic | Toxic |  |  | 
O=C(CBr)Nc1ccc(C(=O)/C=C/c2ccc(Cl)cc2)cc1 | 44 | 52 | 59 | 59 | 54 | 21.4 |  |  |  | Toxic | Toxic | Toxic
